Results from different studies.
Each line is one published result; the experiments were not run side by side.
Observed: cell growth or viability

CC(C)C[C@H](NC(=O)OCc1ccccc1)C(=O)N[C@@H](CC(C)C)C(=O)N[C@@H](CC(C)C)C(=O)C(=O)Nc1cccc2ncccc12
IC50 (RPMI-8226; MTS; 72 h): 0.134 µM

O=C(O)CCCc1ccc(N(CCCl)CCCl)cc1
IC50 (OVCAR-3; CCK-8; 48 h): 29.4 µM

CCOP(=S)(OCC)Oc1nc(Cl)c(Cl)cc1Cl
IC50 (ReNcell VM; imaging; 24 h): ~11.6 µM

C[C@H]1CN(c2ccncc2NC(=O)c2ccc(F)c(-c3c(F)cccc3F)n2)C[C@@H](N)[C@@H]1O
GI50 (RPMI-8226; thymidine uptake): 156 nM

CCCCC/C=C\C/C=C\C/C=C\C/C=C\CCCC(=O)NCCO
IC50 (ReNcell VM; imaging; 24 h): ~11.4 µM

Cc1cc(N(CCOS(C)(=O)=O)CCOS(C)(=O)=O)ccc1C=O
IC50 (ACHN): 0.263 µg/mL

CC(C)C[C@H](NC(=O)OCc1ccccc1)C(=O)N[C@@H](Cc1ccccc1)C(=O)N[C@@H](CC(C)C)C(=O)C(=O)Nc1ccccc1
IC50 (RPMI-8226; MTS; 72 h): 0.843 µM

COc1cc2c3c(n(CCCNCCO)c(=O)c2cc1OC)-c1cc2c(cc1C3=O)OCO2
GI50 (OVCAR-3): 500 nM
